A selection: hits, their analogues and other compounds. The true share with any hit is near 2.9%.
SENP1 inh: blocks the human SENP1 SUMO protease catalytic domain | Q9P0U3 | recombinant SENP1 catalytic domain, CyPet-SUMO1-YPet FRET cleavage | inhibition, % at 10 µM | 360,000 tested, 0.21% active | AID 624204;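 active = inhibition at least 30% at 10 µM, raw YFP signal under a set limit, fluorescence ratio 0.5 to 1.5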;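 note: 0% = enzyme with DMSO and 100% = no enzyme wells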
Target sequence (Q9P0U3 419-644 limits assumed): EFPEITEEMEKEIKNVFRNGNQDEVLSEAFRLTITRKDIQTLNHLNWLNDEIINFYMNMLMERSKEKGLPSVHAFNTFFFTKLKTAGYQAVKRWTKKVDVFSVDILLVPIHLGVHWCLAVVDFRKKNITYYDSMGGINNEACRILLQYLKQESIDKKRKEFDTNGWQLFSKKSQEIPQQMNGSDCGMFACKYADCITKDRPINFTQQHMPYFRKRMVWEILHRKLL
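material = recombinant human SENP1 catalytic domain, His6-tagged | quantity = 20 pM enzyme | reagent = 25 nM SUMO1 FRET substrate | compound dosing = 10 µM single point, 0.5% DMSO | timing = 50 min enzyme reaction, room temperature, light-protected | detection = FRET, CFP and YFP emission | control set = no-enzyme low, enzyme-DMSO high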
SENP6 block: blocks the human protease SENP6; Recombinant SENP6 catalytic domain, aminoluciferin luminescence; inhibition, % at 10 µM; Q9GZR1; 330,000 tested, 1.8% active;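 active = inhibition above about 50% at the single tested dose, limit read from the data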;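 note: plate controls were DMSO wells with enzyme for no effect and DMSO wells lacking enzyme for full effect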
SENP8 block-1: blocks human SENP8 cleavage of Nedd8 substrate; Q96LD8; recombinant SENP8, Nedd8 substrate fluorescence; inhibition, % at 20 µM; 360,000 tested, 0.64% active; AID 602440; in the data active = inhibition mostly above about 40%, no sharp cut-off; inactive = mostly below about 27%
Target sequence (Q96LD8 whole entry, looked up): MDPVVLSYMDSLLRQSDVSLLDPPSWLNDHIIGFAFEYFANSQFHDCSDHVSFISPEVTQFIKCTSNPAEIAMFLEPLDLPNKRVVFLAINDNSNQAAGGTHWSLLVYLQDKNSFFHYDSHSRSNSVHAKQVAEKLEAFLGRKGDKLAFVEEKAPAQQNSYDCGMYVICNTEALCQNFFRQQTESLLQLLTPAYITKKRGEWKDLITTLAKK
SENP7 inh: inhibitors of human SENP7 protease. Q9BQF6. recombinant SENP7, Z-RLRGG-aminoluciferin luminescence, 40 min. inhibition, % at 5 µM. 330,000 tested, 1.5% active;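 active = inhibition above about 50% at the single test dose, limit read from the data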;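 note: plate controls were DMSO with enzyme for no effect and no enzyme buffer wells for full effect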
HSP90 inh: HSP90 refolding inhibition in rabbit reticulocyte lysate; AID 1789; inhibition, % at 5.6 µM; 290,000 tested, 0.91% active; luciferase refolding luminescence, 3 h;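 active = inhibition above the screen-wide mean plus 3 SD, computed separately per campaign, cut at about 16% in these data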;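 note: 0% = DMSO wells and 100% = 60 µM geldanamycin wells; inhibitors lower the luminescence because luciferase stays unfolded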
SENP8 block-2: blocks the human protease SENP8; inhibition, % at 10 µM; 330,000 tested, 1.2% active; Q96LD8; AID 2540; purified SENP8, Z-RLRGG-aminoluciferin cleavage, luminescence; in the data active = inhibition above about 50%
SENP8 conf-1: confirmation of human SENP8 protease inhibitors; shares compounds with SENP7 inh; inhibition, % at 12.5 µM; Recombinant SENP8, Z-RLRGG-aminoluciferin luminescence, 60 min; 6,200 tested, 40% active;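 active = mean inhibition across replicates above about 50%, limit read from the data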
SENP6 confirm: human SENP6 inhibition, confirmed. recombinant SENP6, Z-RLRGG-aminoluciferin luminescence. shares compounds with SENP7 inh. 6,200 tested, 58% active. inhibition, % at 12.5 µM
SENP7 conf: confirmation of human SENP7 protease inhibitors. shares compounds with SENP7 inh. recombinant SENP7, Z-RLRGG-aminoluciferin luminescence, 40 min. inhibition, % at 12.5 µM. 6,200 tested, 69% active. AID 488917
Casp3 select: caspase-3 inhibition (SENP selectivity assay); inhibition, % at 12.5 µM; purified caspase-3, Z-DEVD-aminoluciferin luminescence, 60 min; shares compounds with SENP7 inh; 6,200 tested, 60% active; AID 488918;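 active = mean inhibition above about 50%, limit read from the data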;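 note: plate controls were enzyme with DMSO for no effect and wells without caspase-3 for full effect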
Target sequence (P42574 28-227 limits assumed): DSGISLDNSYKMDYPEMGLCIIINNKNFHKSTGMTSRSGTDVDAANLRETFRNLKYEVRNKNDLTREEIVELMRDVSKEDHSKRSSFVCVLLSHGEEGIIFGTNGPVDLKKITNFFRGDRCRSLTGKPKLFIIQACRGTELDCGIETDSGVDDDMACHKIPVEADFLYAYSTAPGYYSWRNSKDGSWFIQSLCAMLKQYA
SENP luc ctr: luminescence interference (SENP counter-screen) | shares compounds with SENP7 inh | Pre-incubated SENP8/Z-RLRGG-aminoluciferin, luciferase luminescence interference | inhibition, % at 12.5 µM | 6,200 tested, 39% active | AID 488919;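 active = mean inhibition above about 50% when retested at one dose, limit read from the data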;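 note: plate controls were DMSO wells with completed reaction for no effect and substrate without enzyme for full effect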
SENP8 conf-2: SENP8 (human) inhibition, single concentration confirmation. 1,400 tested, 15% active. purified SENP8, Nedd8-AMC/pro-Nedd8 cleavage fluorescence, 30 min. shares compounds with SENP8 block-1. inhibition, % at 25 µM; in the data active = inhibition mostly above about 39%, no sharp cut-off; inactive = mostly below about 34%
An asterisk follows results filed as active; i = inactive; . = no result given.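 Rule for the calls, unless noted: active = mean inhibition above about 50% in the one-dose retest (limit read from the data); inactive = the rest.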

SMILES	SENP1 inh	SENP6 block	SENP8 block-1	SENP7 inh	HSP90 inh	SENP8 block-2	SENP8 conf-1	SENP6 confirm	SENP7 conf	Casp3 select	SENP luc ctr	others
Cc1ccc(/C=N/NC(=O)c2cc(C)oc2C)cc1	3	84*	41*	86*	1	74*	25	74*	95*	90*	82*	SENP8 conf-2=-2
CCc1sc(C(=O)Nc2ncccc2C)cc1C	1	-23	-3	9	-3	1	.	.	.	.	.
c1coc(CNc2nc3ccccc3s2)c1	-4	58*	12	43	12	17	23	23	70*	55*	41
O=C(O)CCc1ccc(-c2ccc(Br)cc2)o1	-3	38	-4	-6	-1	10	.	.	.	.	.
Cc1[nH]n(-c2ccc([N+](=O)[O-])cc2)c(=O)c1C=NCCc1c[nH]c2ccccc12	2	39	20	17	1	6	.	.	.	.	.
COc1cccc(-c2nc(-c3ccc(NC(=O)c4ccncc4)cc3)no2)c1	-4	4	7	0	-6	2	.	.	.	.	.
COC(=O)Cc1ccc2sc(-c3ccccc3)nc2c1	1	94*	0	100*	-3	94*	96*	98*	101*	96*	94*
O=c1[nH]ncc(N/N=C\c2ccc(O)cc2O)c1Cl	1	69*	-161	65*	4	63*	66*	64*	87*	81*	62*
O=C(Nc1ccc(Cl)cc1)Nc1ccccc1Sc1ncc([N+](=O)[O-])s1	-8	99*	24	95*	-5	96*	100*	101*	104*	100*	39
CCOc1ccc2nc(NC(=O)Cc3cccs3)sc2c1	1	64*	0	47	3	26	57*	54*	80*	32	14
CCOC(=O)C1(C)CCCCN1C(=O)c1cccc(Cl)c1 (stereo not drawn)	1	.	-2	.	.	.	.	.	.	.	.
Clc1ccc(-c2nc(-c3ccccn3)no2)cc1Cl	2	92*	11	98*	-4	96*	91*	94*	98*	93*	76*
CC(=O)c1ccc(OC(C)C(=O)NCC2(N3CCOCC3)CCCCC2)cc1 (stereo not drawn)	-1	3	2	9	.	-7	.	.	.	.	.
CCOc1cc(C(=O)Nc2cc(C)on2)cc(OCC)c1OCC	-1	-2	10	-7	-3	-2	.	.	.	.	.
COC(=O)[C@]12CCCCC=C1N(CCC1=CCCCC1)C(=O)[C@H](CC(=O)NCC13CC4CC(CC(C4)C1)C3)C2	2	.	6	.	.	.	.	.	.	.	.
Cc1ccc(-c2nc3ccccc3[nH]2)s1	59*	97*	-483	97*	6	93*	96*	96*	100*	96*	95*
O=C1c2cc(O)cc(O)c2C(=O)c2c1cc(O)c([C@@H](CO)CCO)c2O	12	47	-1	11	.	39	.	.	.	.	.
CC1=C(C(=O)N(C)C)CC(CC(=O)NCCc2ccccn2)C(=O)N1Cc1ccc(F)cc1 (stereo not drawn)	2	.	-16	.	.	.	.	.	.	.	.
C[C@H](CO)N1C[C@H](C)[C@@H](CN(C)S(=O)(=O)c2ccccc2)Oc2ccc(NC(=O)C3CC3)cc2C1=O	1	-2	3	-5	.	-20	.	.	.	.	.
O=C(Nc1ccc2c(c1)CCCN2C(=O)c1ccccc1)c1ccccc1Br	1	38	17	20	0	25	.	.	.	.	.
COc1cc(/C=N/NC(=O)c2ccncc2)c([N+](=O)[O-])cc1OC	5	-9	21	-5	7	-6	.	.	.	.	.
CC(=O)C(Cc1ccccc1)NC(=O)CN(C)Cc1ccccc1Cl (stereo not drawn)	-4	14	5	7	4	8	.	.	.	.	.
O=C1/C(=N\S(=O)(=O)c2cccs2)C([n+]2ccc(CCCc3ccccc3)cc2)=C([O-])c2ccccc21	3	60*	32	21	6	39	-10	28	5	-1	-11
CS(=O)(=O)N1N=C(c2ccc(Br)cc2)CC1c1cccs1 (stereo not drawn)	0	61*	25	34	0	40	8	9	83*	56*	6
Cc1ccc(-c2nnc(-c3cccc(Br)c3)o2)cc1	-1	74*	7	60*	3	37	24	21	26	15	5
SMILES	SENP1 inh	SENP6 block	SENP8 block-1	SENP7 inh	HSP90 inh	SENP8 block-2	SENP8 conf-1	SENP6 confirm	SENP7 conf	Casp3 select	SENP luc ctr	others
Cc1nn(-c2ccccc2)c(Cl)c1/C=N/NC(=O)c1ccnn1C	-3	94*	5	94*	5	87*	59*	81*	97*	92*	55*
c1csc(-c2nc3ccccc3[nH]2)c1	5	53*	i	39	-4	3	33	31	69*	66*	21
O=C(c1ccc2c3n(nc2c1)-c1ccccc1CO3)N1CCCCC1	0	97*	-8	95*	.	91*	97*	98*	101*	97*	96*
O=C(OCc1csc(-c2ccccc2)n1)c1ccccc1O	2	92*	12	91*	-5	88*	86*	92*	99*	82*	40
COc1ccc(N=Cc2sc3ccccc3c2Cl)cc1	0	30	31	58*	1	25	10	22	36	37	15
Cc1cc(C)c(NC(=O)COC(=O)c2cccc3c2C(=O)c2ccccc2C3=O)c(C)c1	4	-6	23	-6	0	-7	.	.	.	.	.
COc1ccccc1Nc1ccc(NC(=O)c2cccc([N+](=O)[O-])c2C)cc1	1	-5	28	9	0	6	.	.	.	.	.
COc1ccc(OC)c(S(=O)(=O)Oc2ccc(N)c3ccccc23)c1	13	94*	-14	28	.	72*	2	24	19	3	3
COc1ccccc1NC(=O)COC(=O)c1c(C)nn(-c2ccccc2)c1C	2	93*	5	97*	.	95*	96*	96*	101*	95*	75*
COc1ccc(-c2cc(C)nc(SCc3cccc(C(=O)O)c3)n2)cc1	2	-15	19	-13	-3	-17	.	.	.	.	.

Screening results (PubChem)
